The target of test [1] is T1, Glutamate receptor ionotropic, AMPA (Rattus norvegicus, UniProt P19490+P19491+P19492+P19493). As to the kind of experiment: Displacement of [3H]CP-526427 from non competitive […] or benzodiazepine binding site of AMPA receptor from rat forebrain. The procedure, abridged:
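Adult male Sprague-Dawley rat forebrain membranes (P2 fraction, lysed in Tris acetate) diluted to 0.5 mg protein/mL in 50 mM Tris-HCl pH 7.4. Compound dilution series plus 3 nM [3H]CP-526,427, incubated 20 min at 30 °C, then filtered and counted by scintillation. Nonspecific binding taken with 10 µM unlabeled CP-526,427 or CP-465,022.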
In general terms: Displacement assays read how much labelled ligand stays bound in the presence of the test substance.

The species entered for test [2] is Mus musculus. Briefly: Effect on locomotor activity assessed by rotarod test in DBA/2 mice. In kind it is functional. An outline of the steps:
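Rotarod locomotor deficit in DBA/2 mice after ip dosing across 3.3-200 µmol/kg. TD50 by Litchfield-Wilcoxon with 95% confidence limits, at least 32 animals per value.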

The target of test [3] is Glutamate receptor ionotropic, AMPA (Rattus norvegicus) (UniProt P19491+P19492+P19493+P19490). Briefly: Inhibition of kainate induced [45Ca]2+ uptake in rat cerebellar granule cells expressing AMPA receptor at 32 uM. In kind it is functional. An outline of the steps:
(§1)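 Primary rat cerebellar granule neurons preincubated 30 min with compound in BSS (HEPES, pH 7.3). Then exposed at room temperature for 10 min to 100 µM kainate with 10 µM glycine, 0.5 mM DTT and 0.5 µCi 45Ca2+. Washed in ice-cold BSS containing 5 mM EGTA, lysed in Triton X-100, radioactivity counted.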

The subject of test [4] is Mus musculus. Briefly: Effect on clonic phase of audiogenic seizures in DBA/2 mice after 30 min at 3.3-200 umol/kg, ip. Particulars: DBA/2, ip, 0.5 h. In kind it is functional. An outline of the steps: (§2)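 DBA/2 mice, 8-12 g, 22-25 days old, either sex, 10 per group. Dosed ip, vehicle or 3.3-200 µmol/kg, then sound stimulus 30 min later; latency and incidence of each seizure phase scored. ED50 by Litchfield-Wilcoxon, 95% confidence limits, at least 32 animals per value.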

For test [5], the species on record is Mus musculus. As to the kind of experiment: Ratio of TD50 over ED50 (clonic phase of audiogenic seizures) in DBA/2 mice. In kind it is functional. The procedure, abridged: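 Protective index: rotarod TD50 divided by clonic-phase audiogenic ED50, both from ip-dosed DBA/2 mice fitted by Litchfield-Wilcoxon.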
In test [6] the test system is Mus musculus. As to the kind of experiment: Effect on tonic phase of audiogenic seizures in DBA/2 mice after 30 min at 3.3-200 umol/kg, ip. In kind it is functional. As to conditions: DBA/2, ip, 0.5 h. An outline of the steps: as §2
Test [7] deals with T1, Glutamate receptor ionotropic, AMPA. As to the kind of experiment: Inhibition of kainate induced [45Ca]2+ uptake in rat cerebellar granule cells expressing AMPA receptor. In kind it is functional. An outline of the steps:
as §1

Test [8] addresses Glutamate NMDA receptor. Briefly: Displacement of [3H]glycine from Gly/NMDA receptor in rat cerebral cortex synaptic membranes. In kind it is cell membranes, Membrane. The procedure, abridged: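 Rat cortical synaptic membranes with 8 nM [3H]glycine as ligand, following an earlier published method.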
Test [9] deals with T1, Glutamate receptor ionotropic, AMPA. Briefly: Displacement of [3H]AMPA from AMPA receptor in rat cerebral cortex synaptic membranes. In kind it is cell membranes, Membrane. The procedure, abridged:
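Rat cerebral cortex synaptic membranes with 5 nM [3H]AMPA, following an earlier published method.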

In test [10] the target is Glutamate NMDA receptor (Rattus norvegicus) (UniProt P35439+Q00959+Q00960+Q00961+Q62645+Q8VHN2+Q9R1M7). Briefly: Displacement of [3H](+)-MK-801 from rat cortical NMDA ion channel complex at 100 uM. In kind it is protein-complex assay. The procedure, abridged:
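Rat cortical membranes washed in 5 mM Tris-HCl pH 7.4 with 0.08% Triton X-100, then pelleted and resuspended through four more cycles. Incubated 120 min at room temperature with 2.5 nM [3H]-(+)-MK-801, glutamic acid and glycine, with or without compound. Bound ligand separated on polyethylenimine-soaked GF/C filters. Nonspecific binding defined with phencyclidine.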

The source made the active and inactive calls. No cut-off for these calls is given here. A value given as a limit tells only on which side of the number the result lay.

A word on the IC50: it is the point on the concentration scale where inhibition reaches its midpoint. A lower IC50 goes with greater potency. The term inhibition denotes the drop in the measured response relative to a control, in per cent. As a reminder, the ED50 is the midpoint of the dose-response relation. A lower ED50 goes with greater potency.

`C[C@H]1C(=O)NN=C(c2ccc(N)cc2)c2cc3c(cc21)OCO3` displayed an IC50 in test [1] greater than 10 µM. In addition, in test [2], the TD50 is greater than 100 µM/kg. Besides, the inhibition entry in test [3] was “inactive”. Moreover, the figures for the ED50 in [4] and in test [6] were 88.4 µmol/kg and 7.36 µmol/kg, respectively. In addition, in test [5], the “Ratio TD50/ED50” value is greater than 1.1.

For `C[C@@H]1C(=O)NN=C(c2ccc(N)cc2)c2cc3c(cc21)OCO3`, the IC50 in [1] was determined as 3.27 µM; in test [7] it was 6 µM. Moreover, the TD50 in [2] is 34.2 µM/kg. In addition, the ED50 in test [4] amounted to 11 µmol/kg; in [6], 1.74 µmol/kg. The “Ratio TD50/ED50” value in [5] came out at 3.1.

Consider `CC1C(=O)NN=C(c2ccc(N)cc2)c2cc3c(cc21)OCO3` (racemic), for which the IC50 in [1] was greater than 10 µM; in test [8] it was greater than 100 µM; in test [7], 12 µM; in test [9], greater than 100 µM. In [2], this compound came in with a TD50 of 48.5 µM/kg. The inhibition came to 94% in test [3] and 33% in test [10]. Also, the ED50 in [4] was 20.2 µmol/kg; in [6], 8.3 µmol/kg. Also, in test [5], the “Ratio TD50/ED50” value is listed as 2.4.
